High-throughput results deposited in PubChem by Broad Institute.
A selection: hits, their analogues and other compounds. The true share with any hit is near 2.1%.
CAL PDZ FP-1 – blocks peptide binding to the human CAL PDZ domain; inhibition, % at 24.9 µM; Q9HD26; 300,000 tested, 0.92% active; purified CAL PDZ, TMR-peptide fluorescence polarization, 1 h;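 active = mean inhibition of at least 30% with at least half of replicates also reaching 30%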;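 note: 0% = DMSO neutral control and 100% = excess unlabeled competitor peptide PRC23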
miR122 inh – blocks miR-122 activity in Huh7 sensor cells; AID 602342; 340,000 tested, 0.3% active; Huh7 miR-122 Renilla luciferase sensor, 48 h; neutral wells = 0, positive control = 100; activation (reporter increase), % at 12.5 µM;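 active = mean replicate activation score at least 90 and every replicate individually at or above 90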;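 note: higher luciferase means less miR-122 activity so hits act as miR-122 inhibitors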
SR-BI uptake up – enhances SR-BI lipid uptake from DiI-HDL | CHO ldlA[mSR-BI] cells, DiI-HDL uptake fluorescence, 3 h; 100 = double the neutral-control signal | activation, % at 12.5 µM | 320,000 tested, 0.096% active;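 active = mean replicate activation of at least 60% and every replicate at or above 60%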;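 note: 0% = median plate neutral-control signal and 100% = twice that signal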
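Material – SR-BI-overexpressing, LDLR-lacking CHO cells · Medium – BSA-supplemented, HEPES-buffered Ham's F12, pH 7.4 · Doses – single concentration · Times – compound with DiI-HDL co-incubation, 3 h at 37 °C · Measured by – bottom-read fluorescence, 550/595 nm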
ARNT-TACC3 inh – ARNT/TACC3 interaction disruption. Q9Y6A5. AlphaScreen His-ARNT PAS-B/GST-TACC3 binding, luminescence; TACC3 fragment carries E629A point mutation. inhibition, % at 9.99 µM. 390,000 tested, 0.66% active. AID 623870;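 active = mean inhibition of replicates at least 50% and at least half of replicates each reaching 50%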;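 note: 0% = complete ARNT plus TACC3 wells and 100% = ARNT alone without TACC3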
CAL PDZ FP-2 – inhibitors of human CAL PDZ peptide binding; purified CAL PDZ, TMR-peptide fluorescence polarization, 1 h; Q9HD26; 330,000 tested, 0.02% active; AID 504414; inhibition, % at 20 µM;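 active = highest replicate inhibition of at least 40%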;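 note: plate controls were DMSO neutral control wells for no effect and unlabeled competitor peptide control wells for full effect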
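Assay system – tagged CAL PDZ protein CerCALP, purified · Timing – 1 h at RT · Compound – single point, 20 µM · Measured by – fluorescence polarization from S- and P-plane intensities, G-factor corrected · Evaluation – inhibition from polarization loss · Probe or stimulus – TMR reporter peptide T*-PRC34 · Buffer or medium – pH 7.4 phosphate-saline buffer, reducing agent, detergent, IgG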
SR-BI DiI inh – blocks mouse SR-BI lipid uptake from DiI-HDL; inhibition, % at 12.5 µM; AID 488896; ldlA[mSR-BI] CHO cells, DiI-HDL uptake fluorescence, 3 h; 320,000 tested, 0.96% active;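 active = mean replicate inhibition of at least 70% and a set share of replicates each scoring 70 or more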;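 note: 0% = median of neutral control wells and 100% = median of positive control wells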
Target sequence (Q61009 whole entry, looked up): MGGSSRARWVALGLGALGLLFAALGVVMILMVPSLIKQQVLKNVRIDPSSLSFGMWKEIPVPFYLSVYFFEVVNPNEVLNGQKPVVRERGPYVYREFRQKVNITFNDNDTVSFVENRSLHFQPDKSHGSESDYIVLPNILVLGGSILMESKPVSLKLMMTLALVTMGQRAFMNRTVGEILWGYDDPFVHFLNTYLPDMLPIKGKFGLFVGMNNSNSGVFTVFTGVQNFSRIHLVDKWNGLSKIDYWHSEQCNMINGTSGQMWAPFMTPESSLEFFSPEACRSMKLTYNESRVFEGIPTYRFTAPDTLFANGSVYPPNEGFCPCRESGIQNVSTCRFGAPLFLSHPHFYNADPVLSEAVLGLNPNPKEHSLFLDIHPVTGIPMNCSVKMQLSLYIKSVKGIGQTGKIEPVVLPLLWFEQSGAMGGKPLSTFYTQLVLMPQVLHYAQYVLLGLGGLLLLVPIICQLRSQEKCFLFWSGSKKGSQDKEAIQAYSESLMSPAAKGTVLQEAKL
ARNT Alpha ctr – counter-screen for ARNT/TACC3 inhibitors: AlphaScreen artifacts. shares compounds with ARNT-TACC3 inh. AC50, µM (top dose mostly 68 µM), without a hit: at the top dose activity change, negative = signal decrease. His-ARNT PASB-GST AlphaScreen artifact counter-screen, luminescence. 1,200 tested, 50% active. AID 651705;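 active = every separate test run was called active for a drop in luminescence, with AC50 within twice the top valid dose, actives reach about 71 µM in these data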
* hit, by the source's call; nt = no result shown; + = active, no number; [ ] = dose if it differs, or a comment.

SMILES | CAL PDZ FP-1 | miR122 inh | SR-BI uptake up | ARNT-TACC3 inh | CAL PDZ FP-2 | SR-BI DiI inh | ARNT Alpha ctr
CCOc1ccc(Nc2nc(N)nc(CN(C)C3CCCCC3)n2)cc1 | nt | -5 | 16 | 63* | -1 | -16 | -10%
CO[C@@H]1CN(C)C(=O)c2cc(NC(=O)c3cnccn3)ccc2OC[C@@H](C)N(CCc2ccccc2)C[C@H]1C | nt | nt | nt | 12 | nt | nt | nt
CC(=O)N1[C@@H]2Cn3c(ccc(-c4ccccc4)c3=O)[C@H]1[C@@H](C(=O)N1CCN(C)CC1)[C@@H]2CO | nt | 0[16.7 µM] | nt | -2 | nt | nt | nt
CCN1[C@@H]2c3ccc(C4=CCCCC4)c(=O)n3C[C@H]1[C@H](CO)[C@H]2C(=O)N1CCCCC1 | nt | 6[16.7 µM] | nt | -5 | nt | nt | nt
O=C(NC1CCCCC1)C(c1ccc2ncccc2c1)N(Cc1ccc2c(c1)OCO2)C(=O)c1ccc2c(c1)OCCO2 (stereo not drawn) | -7 | 0 | 2 | nt | -2 | -2 | nt
O=C(C[C@H]1CC[C@@H](NC(=O)NC2CCCCC2)[C@@H](CO)O1)NCc1ccc(F)cc1 | nt | 3[16.7 µM] | nt | 18 | nt | nt | nt
O=C(C[C@@H]1C=C[C@@H](NS(=O)(=O)c2ccccc2)[C@H](CO)O1)NCc1ccccc1F | nt | nt | nt | -5 | nt | nt | nt
O=S(=O)(c1ccccc1)N1CCN=C1SCc1ccc(Cl)c(Cl)c1 | -4 | nt | -11 | -10 | -1 | 11 | nt
O=C(CSc1ccc(-c2ccccn2)nn1)N1CCCc2ccccc21 | 4 | 3 | nt | 59* | -2 | nt | 30µM*
C=CCCC(=O)Nc1nc(C)c(-c2csc(Nc3ccc(Cl)cc3Cl)n2)s1 | -1 | 9 | -70 | -13 | -1 | 70 | nt
COc1ccc(Br)cc1CNc1ccc(O)cc1 | -4 | -2 | nt | 14* | -1 | nt | 53µM*
CCC(=O)N1CCc2cc(S(=O)(=O)CCC(=O)NCc3ccc(C)cc3)ccc21 | nt | -2 | 13 | -4 | -2 | -13 | nt
O=C(N[C@H]1CC[C@H](CCn2cc(-c3ccccn3)nn2)O[C@H]1CO)c1ccncc1 | nt | nt | nt | 66* | nt | nt | 39µM*
COc1ccccc1NC(=O)CSc1n[nH]c(-c2ccccn2)n1 | nt | -4 | nt | 61* | 0 | nt | 11µM*
O=C(N/N=C/c1cc([N+](=O)[O-])ccc1O)c1ccncc1 | 3 | -6 | nt | 57* | -2 | nt | 12µM*
O=C(Nc1cccc(F)c1)c1cccnc1NCCc1ccccc1 | 0 | nt | -24 | + | 0 | 24 | -4%
COc1ccc(Nc2nc(N)nc(CN(C)C3CCCCC3)n2)cc1 | 0 | 8 | 38 | 56* | 0 | -38 | -10%
COc1ccc2nc(-c3ccccn3)[nH]c2c1 | -9 | -4 | -12 | 40* | 0 | 12 | -7%
O=C(CSc1nnc(-c2ccccn2)o1)Nc1ccccc1Cl | 0 | -1 | 15 | 75* | -2 | -15 | -27%
COCc1cn(CC[C@H]2CC[C@@H](NC(=O)Nc3ccc(Cl)cc3)[C@@H](CO)O2)nn1 | nt | nt | nt | -1 | nt | nt | nt
COc1ccc(S(=O)(=O)Nc2ccc3c(c2)C(=O)N([C@@H](C)CO)C[C@@H](C)[C@H](CN(C)Cc2ccccc2)O3)cc1 | nt | 9[16.7 µM] | nt | -7 | nt | nt | nt
c1ccc(-c2nnc(-c3ccccn3)nc2NCc2ccccn2)cc1 | nt | nt | nt | nt | nt | nt | 0.7µM*
CC(O)c1cccc(NC(=O)CC(c2ccccc2)c2ccccc2)c1 (stereo not drawn) | 5 | -4 | -44 | 15 | -3 | 44 | nt
OCC1CCN(Cc2ccc(O)c3ncccc23)CC1 | nt | nt | nt | nt | nt | nt | 0.41µM*
C[C@@H]1CN([C@H](C)CO)C(=O)c2cc(/C=C/c3ccccc3)cnc2O[C@@H]1CN(C)C(=O)NC1CCCCC1 | nt | 57[16.7 µM] | nt | 0 | nt | nt | nt
SMILES | CAL PDZ FP-1 | miR122 inh | SR-BI uptake up | ARNT-TACC3 inh | CAL PDZ FP-2 | SR-BI DiI inh | ARNT Alpha ctr
Cc1noc(C)c1S(=O)(=O)Nc1ccc2c(c1)C(=O)N([C@@H](C)CO)C[C@@H](C)[C@H](CN(C)C(=O)Nc1ccc(F)cc1)OCCCC[C@@H](C)O2 | nt | -6[16.7 µM] | nt | 1 | nt | nt | nt
COCCN(CCOC)S(=O)(=O)c1ccc(C(=O)Nc2nnc(COC)o2)cc1 | 1 | -6 | 53 | 32 | -1 | -53 | nt
O=S(=O)(Cc1cc(NCc2ccccc2)nc(-c2ccncc2)n1)c1ccccc1 | 0 | nt | -5 | -3 | -2 | 5 | nt
O=C(CN1CC(=O)Oc2ccccc21)OCC(=O)c1ccccc1 | -1 | -2 | 18 | 54* | -2 | -18 | 8.3µM*
CCC/C=N/NC(=O)c1ccc(F)cc1 | 1 | -5 | 44 | -3 | 0 | -44 | nt
COc1cccc(/C=N/NC(=O)CNC(=O)c2cccnc2)c1O | -14 | -6 | 6 | 59* | -1 | -6 | 2%
Cc1ccc(C)c(S(=O)(=O)Nc2ccc(O)cc2)c1 | -3 | 46 | 15 | 2 | nt | -15 | nt
O=C(NC[C@H]1[C@@H](c2ccccc2)[C@@H](CO)N1Cc1ccccn1)C1CCC1 | nt | 0[16.7 µM] | nt | 56* | nt | nt | 70µM*
C[C@@H]1CCCCO[C@@H](CN(C)C(=O)Nc2cccc3ccccc23)[C@H](C)CN([C@@H](C)CO)C(=O)c2cc(NS(=O)(=O)c3cn(C)cn3)ccc2O1 | nt | 1[16.7 µM] | nt | 55* | nt | nt | 10µM*
Cc1noc(C)c1S(=O)(=O)N(C)C[C@H]1OCCCC[C@@H](C)Oc2ccc(NC(=O)C3CCCCC3)cc2C(=O)N([C@@H](C)CO)C[C@H]1C | nt | 0[16.7 µM] | nt | -5 | nt | nt | nt
COc1ccc(N(C(C)=O)c2nc3ccccc3[nH]2)cc1 | -2 | nt | -6 | 53* | 1 | 6 | -8%
COCc1cn(CC[C@H]2CC[C@H](NC(=O)c3ccncc3)[C@@H](CO)O2)nn1 | nt | nt | nt | -15 | nt | nt | nt
O=C(N/N=C/c1ccccc1O)C1SCCCS1 | nt | nt | -15 | 56* | -1 | 15 | -28%
CO[C@@H]1CN(C)C(=O)c2ccc(NS(C)(=O)=O)cc2OC[C@@H](C)N(C(=O)C2CC2)C[C@@H]1C | nt | nt | nt | -2 | nt | nt | nt
COCCNC(=O)C[C@H]1CC[C@H]2[C@@H](COC[C@H](O)CN2C(=O)Nc2ccccc2OC)O1 | nt | 5[16.7 µM] | nt | 3 | nt | nt | nt
O=C(c1ccco1)[C@@H]1[C@@H]2C(=O)N(c3ccccc3)C(=O)[C@@H]2C2c3ccccc3C=CN21 (stereo partly drawn) | -2 | nt | 2 | 41* | 0 | -2 | -34%
COc1ccc(-c2nnc(SCC(=O)Nc3ccc(Cl)cc3)n2C)cc1 | -1 | -8 | -17 | -3 | -2 | 17 | nt
Cc1ccc(S(=O)(=O)Nc2ccc3c(c2)C(=O)N([C@@H](C)CO)C[C@H](C)[C@H](CN(C)S(=O)(=O)c2c(C)noc2C)OCCCC[C@@H](C)O3)cc1 | nt | 7[16.7 µM] | nt | -1 | nt | nt | nt
C[C@@H]1CCCCO[C@H](CN(C)S(=O)(=O)c2cccs2)[C@H](C)CN([C@@H](C)CO)C(=O)c2cc(NS(=O)(=O)c3cn(C)cn3)ccc2O1 | nt | 12[16.7 µM] | nt | 4 | nt | nt | nt
